Here are results for 24 compounds from ChEMBL document CHEMBL2203145, “Synthesis and structure-activity relationships of tri-substituted thiazoles as RAGE antagonists for the treatment of Alzheimer's disease” (Bioorg Med Chem Lett, 2012).

The target in assay [1] is Advanced glycosylation end product-specific receptor (Mus musculus) (UniProt Q62151). Kind of assay: Antagonist activity at RAGE overexpressed in mouse bEND.3 cells assessed as inhibition of FITC-amyloid beta 42 transport across blood-brain barrier at 10 uM by fluorescence assay. The format is functional, cell-based. The method in brief:
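RAGE-overexpressing bEND.3 cells grown 3–4 days to confluence on inserts to form a tight-junction barrier; TEER taken as resistance minus blank-insert resistance, times insert area. Aβ transport across the monolayer measured with compound at 10 µM; reported as % inhibition.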

The target in assay [2] is T1, Advanced glycosylation end product-specific receptor (Homo sapiens, UniProt Q15109). Kind of assay: Antagonist activity at RAGE transfected in CHO cells assessed as inhibition of amyloid beta 42-induced NFkappaB activation at 1 uM after 18 hrs by luciferase reporter gene assay. The format is functional, cell-based. The method in brief:
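CHO-NF-κB-luciferase cells at 20,000 cells/well in Opti-MEM, incubated overnight, then treated with compound (1 µM) for 18 h at 37 °C with or without 5 µM Aβ42. Cells lysed in passive lysis buffer, lysate mixed with luciferase substrate, relative light units read on a luminometer.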

Assay [3] has as its target T1, Advanced glycosylation end product-specific receptor. The assay is described as follows: Antagonist activity at human biotinylated RAGE assessed as inhibition of amyloid beta binding at 10 uM after 60 mins by ELISA. The method in brief: (§1)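 Biotinylated protein with Aβ in BSA-containing buffer incubated on a streptavidin-coated plate for 60 min at ambient temperature, then washed with TBS-T. Bound Aβ detected with HRP-conjugated 4G8 antibody (1:1000, TBS-T with 2.5% BSA) for 60 min at ambient temperature. Developed with TMB, stopped with sulfuric acid, absorbance read at 450 nm.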
A general note: An ELISA detects its analyte on a solid surface through an enzyme-linked reagent.

Assay [4] shares this target. Kind of assay: Antagonist activity at human biotinylated RAGE assessed as inhibition of amyloid beta binding after 60 mins by ELISA. Summed up:
as §1

T1 sequence (Q15109 whole entry): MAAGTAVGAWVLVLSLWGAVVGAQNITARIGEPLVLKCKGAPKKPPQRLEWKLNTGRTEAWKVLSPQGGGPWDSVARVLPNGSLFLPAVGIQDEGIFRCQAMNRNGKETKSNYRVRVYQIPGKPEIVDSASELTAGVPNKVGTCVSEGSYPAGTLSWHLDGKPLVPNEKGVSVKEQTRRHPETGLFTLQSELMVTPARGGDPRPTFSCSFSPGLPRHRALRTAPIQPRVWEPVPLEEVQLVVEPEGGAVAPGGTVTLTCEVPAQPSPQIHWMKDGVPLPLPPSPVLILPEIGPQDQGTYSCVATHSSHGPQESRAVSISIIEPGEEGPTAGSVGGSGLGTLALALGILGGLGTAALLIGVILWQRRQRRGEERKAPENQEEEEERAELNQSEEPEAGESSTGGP
Sequence of Advanced glycosylation end product-specific receptor (Mus musculus) (Q62151 whole entry): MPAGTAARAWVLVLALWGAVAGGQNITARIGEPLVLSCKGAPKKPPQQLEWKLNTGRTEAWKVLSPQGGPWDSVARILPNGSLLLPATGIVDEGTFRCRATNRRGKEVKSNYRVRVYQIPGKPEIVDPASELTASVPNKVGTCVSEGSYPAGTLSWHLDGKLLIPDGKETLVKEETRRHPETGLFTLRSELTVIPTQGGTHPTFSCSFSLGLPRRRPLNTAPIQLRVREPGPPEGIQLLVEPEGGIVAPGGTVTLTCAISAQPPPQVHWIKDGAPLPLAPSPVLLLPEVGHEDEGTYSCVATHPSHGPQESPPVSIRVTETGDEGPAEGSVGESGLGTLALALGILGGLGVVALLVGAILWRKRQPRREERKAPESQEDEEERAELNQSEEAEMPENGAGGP

For orientation: inhibition means the share of the control response that was lost under treatment. As a reminder, the IC50 is the point on the concentration scale where inhibition reaches its midpoint. `CCCCc1sc(-c2ccc(OCC3CCCN(CC)C3)cc2)nc1-c1ccc(Oc2ccc(Cl)cc2)cc1` (stereo unspecified): the figures for the inhibition in assay [1], in assay [2] and in assay [3] were 77.5%, 3% and 58%, respectively. The IC50 in assay [4] was found to be 660 nM.

Regarding `CCCCc1nc(-c2ccc(Oc3ccc(Cl)cc3)cc2)sc1-c1ccc(OCC2CCCN(CC)C2)cc1` (stereo unspecified), the figures for the inhibition in assay [1], in assay [2] and in assay [3] were 61.5%, 4.9% and 53.9%, respectively. The IC50 in assay [4] was 1140 nM.

Take `CCCCc1sc(NC(=O)c2ccc(OCCCN(CC)CC)cc2)nc1-c1ccc(Oc2ccc(Cl)cc2)cc1`: in assay [3], the inhibition worked out at 60.2%. Further, the IC50 in assay [4] came out at 5590 nM.

Turning to `CCCCc1sc(-c2ccc(Oc3ccc(Cl)cc3)cc2)nc1-c1ccc(OCCCN(CC)CC)cc1`, the inhibition in assay [1] worked out at 71.7%; in assay [3] it was 57%. In addition, the IC50 in assay [4] is 1120 nM.

For the compound `CCCCc1sc(-c2ccc(OCCN(C)C)cc2)nc1-c1ccc(Oc2ccc(Cl)cc2)cc1`, the results for the inhibition in assay [1], in assay [2] and in assay [3] were 66.6%, 2.1% and 51.8%, respectively. Further, the IC50 in assay [4] was found to be 3180 nM.

Consider `CCCCc1sc(-c2ccc(OCCCN(C)C)cc2)nc1-c1ccc(Oc2ccc(Cl)cc2)cc1`, for which, in assay [3], the inhibition amounted to 46.2%.

As to `CCCCc1nc(-c2ccc(Oc3ccc(Cl)cc3)cc2)sc1-c1ccc(OCCCN(CC)CC)cc1`, the inhibition in assay [1] is 63.5%; in assay [2] it was 10.3%; in assay [3], 57.1%. The IC50 in assay [4] came out at 2010 nM.

As for `CCCCc1sc(-c2ccc(Oc3ccc(Cl)cc3)cc2)nc1-c1ccc(O)cc1`, the inhibition in assay [3] worked out at 0.2%.

`CCCCc1sc(-c2ccc(OCCCN3CCCCC3)cc2)nc1-c1ccc(Oc2ccc(Cl)cc2)cc1`: the inhibition was found to be 64.3% in assay [1], 11.7% in assay [2] and 59.2% in assay [3]. For the same compound, the IC50 in assay [4] amounted to 1840 nM.

For `CCCCc1sc(-c2ccc(OCCN3CCN(C)CC3)cc2)nc1-c1ccc(Oc2ccc(Cl)cc2)cc1`, the inhibition in assay [1] turned out to be 68.6%; in assay [2] it was 17.2%; in assay [3], 54.7%. Besides, in assay [4], the IC50 came to 1210 nM.

Take `CCCCc1sc(Nc2ccc(OCCCN(CC)CC)cc2)nc1-c1ccc(Oc2ccc(Cl)cc2)cc1`: the inhibition in assay [3] was found to be 60.9%. Moreover, the IC50 in assay [4] is 550 nM.

For `CCCCc1sc(-c2ccc(OCCN3CCCC3)cc2)nc1-c1ccc(Oc2ccc(Cl)cc2)cc1`, the inhibition came to 39.5% in assay [1], 2.5% in assay [2] and 64.2% in assay [3]. In addition, in assay [4], the IC50 was 910 nM.

As to `CCCCc1sc(-c2ccc(OCCN(CC)CC)cc2)nc1-c1ccc(Oc2ccc(Cl)cc2)cc1`, the inhibition stood at 11.3% in assay [2] and 55.1% in assay [3]. For the same compound, in assay [4], the IC50 turned out to be 1580 nM.

With `CCCCc1sc(-c2ccc(OCCCN(CC)CC)cc2)nc1-c1ccc(Oc2ccc(Cl)cc2)cc1`, the inhibition in assay [1] amounted to 73.3%; in assay [3] it was 58.9%. Moreover, the IC50 in assay [4] amounted to 1720 nM.

As to `CCCCc1sc(-c2ccc(OCCCN3CCOCC3)cc2)nc1-c1ccc(Oc2ccc(Cl)cc2)cc1`, in assay [3], the inhibition is 40.6%.

In the case of `CCCCc1nc(-c2ccc(OCCCN(CC)CC)cc2)sc1-c1ccc(Oc2ccc(Cl)cc2)cc1`, in assay [3], the inhibition turned out to be 49.6%.

On to `CCCCc1nc(-c2ccc(OCC3CCCN(CC)C3)cc2)sc1-c1ccc(Oc2ccc(Cl)cc2)cc1` (stereo unspecified), for which the inhibition in assay [3] is 47.7%.

For the compound `CCCCc1sc(-c2ccc(OCCN3CCCCC3)cc2)nc1-c1ccc(Oc2ccc(Cl)cc2)cc1`, the inhibition in assay [1] stood at 55.3%; in assay [2] it was 13.5%; in assay [3], 60.1%. Moreover, in assay [4], the IC50 came to 1040 nM.

On to `CCCCc1sc(-c2ccc(Oc3ccc(Cl)cc3)cc2)nc1-c1ccc(OCC2CCCN(CC)C2)cc1` (stereo unspecified), for which the inhibition is 68.3% in assay [1] and 55.9% in assay [3]. Further, the IC50 in assay [4] stood at 1910 nM.

For the compound `CCCCc1sc(C(=O)Nc2ccc(OCCCN(CC)CC)cc2)nc1-c1ccc(Oc2ccc(Cl)cc2)cc1`, the inhibition in assay [3] is 48.1%.

For the compound `CCCCc1sc(-c2ccc(OCCCN3CCN(C)CC3)cc2)nc1-c1ccc(Oc2ccc(Cl)cc2)cc1`, the inhibition in assay [1] came out at 64.3%; in assay [2] it was 3.1%; in assay [3] it was 59.2%. Also, in assay [4], the IC50 came out at 1240 nM.

For the compound `CCCCc1sc(-c2ccc(Oc3ccc(Cl)cc3)cc2)nc1-c1ccc(OCc2ccccc2)cc1`, in assay [3], the inhibition came out at 2.4%.

On to `CCCCc1sc(-c2ccc(OCCN3CCOCC3)cc2)nc1-c1ccc(Oc2ccc(Cl)cc2)cc1`, for which the inhibition in assay [3] stood at 22.9%.

With `CCCCc1sc(-c2ccc(OCCCN3CCCC3)cc2)nc1-c1ccc(Oc2ccc(Cl)cc2)cc1`, in assay [3], the inhibition was 47.8%.
